“And” between values parts separate entries of the source, which are not always exact repeats. Equal entries are not always repeated.

The test system of assay [1] is HT-29. The assay can be described thus: Difference in days for treated (T) and control (C) HT-29 cell tumors to reach 750 mg in mice at 44 mg/kg peroral dose, days 15-29 administration. Format: functional. Conditions: route oral. In a few lines:
(§1)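 Nude mice (NCr nu/nu), 18–22 g, 6–8 per group, randomized and implanted with serially passaged tumor fragments in the right axilla on day 0. Dosed by average cage weight. Vehicle was 50 mM sodium lactate buffer, pH 4.0, or a 0.5% methyl cellulose suspension for one compound. Cisplatin was given in saline. T − C is the difference in days for treated and control tumors to reach 750 mg.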

In assay [2] the test system is C6. As to the kind of experiment: C6 cell growth in soft agar with discontinued treatment. Format: functional, cell-based, Rattus norvegicus. Conditions: c6. In a few lines: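 C6 rat glioma cells given 3-day exposure to a concentration series, then washed free of inhibitor and plated in drug-free soft agar; colonies stained and counted after two weeks. IC50; mean of two experiments, each in duplicate.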

Assay [3] deals with NIH3T3. The assay can be described thus: Growth of NIH3T3 cell colonies in soft agar with continuous treatment. The format is functional, cell-based. Conditions: Mus musculus. In a few lines:
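Soft agar cloning used PDGF-B-transfected NIH3T3 (NIH3T3/PDGF) cells. Cells were exposed 3 days to a concentration series, then plated in soft agar with the matching compound concentration kept present. Colonies were stained and counted after two weeks. IC50; mean of two experiments, each in duplicate.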

Assay [4] concerns C6. As to the kind of experiment: C6 cell growth in soft agar with continuous treatment. The format is functional, cell-based, Rattus norvegicus. Conditions: c6. Put shortly: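 C6 rat glioma cells (F10 Ham's with 15% horse serum, 2.5% fetal calf serum) exposed 3 days to a concentration series, then plated in soft agar with compound still present at the same concentration; colonies stained and counted after two weeks. IC50; mean of two experiments, each in duplicate.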

In assay [5] the test system is COLO 205. The assay can be described thus: Weight change of COLO 205 tumor cells in mice at 40 mg/kg peroral dose, days 9-23 administration. Also on record: dose 40 mg/kg. Format: functional, organism-based. Put shortly:
(§2)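 Tumor-bearing nude mice (NCr nu/nu, 18–22 g, 6–8 per group) were implanted in the right axilla with tumor fragments on day 0 and dosed by average cage weight. Vehicle was 50 mM sodium lactate pH 4.0, or 0.5% methyl cellulose suspension; cisplatin was given in saline. Host body weight change is given as the maximum treatment-related weight loss.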

In assay [6] the test system is SK-OV-3. As to the kind of experiment: Weight change of SK-OV-3 cell tumors in mice at 40 mg/kg peroral dose, days 15-29 administration. Format: functional. Particulars: route oral. Put shortly: (§3)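 Nude mice (NCr nu/nu, 18–22 g, 6–8 per group) were randomized and implanted with serially passaged tumor fragments in the right axilla on day 0. Oral dosing was based on average cage weight, on the days stated, over a dose range from toxic to ineffective. Vehicle was 50 mM sodium lactate buffer, pH 4.0, or 0.5% methyl cellulose suspension. Host weight change is reported as maximum treatment-related loss.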

For assay [7], the target named is Platelet-derived growth factor receptor (Mus musculus, UniProt P05622+P26618). As to the kind of experiment: Inhibition of PDGF-induced autophosphorylation of PDGF-R in NIH3T3 cells.
For assay [8], the system named is NIH3T3. As to the kind of experiment: Inhibition of NIH3T3 proliferation by sulforhodamine B assay. Format: functional, cell-based, Mus musculus. Particulars: nih3t3.
In assay [9] the test system is NIH3T3. As to the kind of experiment: Growth of NIH3T3 cells in soft agar with continuous treatment. Format: functional, cell-based. Particulars: Mus musculus. Put shortly:
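NIH3T3 cells transfected with PDGF-B exposed to a range of concentrations for 3 days, then cloned in soft agar with the same concentration kept present. Colonies stained and counted after two weeks. IC50; mean of two experiments, each in duplicate.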

The test system of assay [10] is SK-OV-3. As to the kind of experiment: Difference in days for treated (T) and control (C) SKOV-3 cell tumors to reach 750 mg in mice at 40 mg/kg peroral dose, days 15-29 administration. The format is functional. Conditions: route oral. In a few lines:
as §1

Assay [11] concerns Mus musculus. The assay can be described thus: Weight change of PDGF-transfected fibroblast cells in mice at 50 mg/kg peroral dose, days 1-15 administration. Format: functional. Conditions: route oral. Put shortly: as §3
Assay [12] addresses T1, Fibroblast growth factor receptor 1 (Homo sapiens, UniProt P11362). As to the kind of experiment: Inhibition of fibroblast growth factor receptor (FGFr) tyrosine kinase. Put shortly:
(§4)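 Recombinant kinases (PDGFr-β, FGFr-1, c-Src), enzyme inhibition IC50. Mean of at least two separate determinations, each done in triplicate; replicate values typically varied under 30%.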

Assay [13] relates to COLO 205. The assay can be described thus: Net reduction in tumor burden between first and last treatments of COLO 205 cell tumors in mice at 40 mg/kg peroral dose, days 9-23 administration. The format is functional. Particulars: route oral. Put shortly: (§5)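 NCr nu/nu nude mice (18–22 g, 6–8 per group, randomized) had tumor fragments, kept by serial passage in nude mice, implanted in the right axilla on day 0. Mice were dosed by average cage weight on the listed days, over a range from toxic to ineffective doses. Vehicle was 50 mM sodium lactate pH 4.0 or 0.5% methyl cellulose suspension. Net log cell kill was taken between first and last treatments.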

The test system of assay [14] is C6. The assay can be described thus: Difference in days for treated (T) and control (C) C6 glioma cell tumors to reach 750 mg in mice at 50 mg/kg peroral dose, days 1-15 administration. Format: functional. Particulars: route oral. In a few lines:
as §1

The subject of assay [15] is COLO 205. As to the kind of experiment: Difference in days for treated (T) and control (C) COLO 205 cell tumors to reach 750 mg in mice at 40 mg/kg peroral dose, days 9-23 administration. Format: functional. Particulars: route oral. In a few lines: as §1
Assay [16] concerns C6. The assay can be described thus: Inhibition of C6 cell proliferation in sulforhodamine B assay. Conditions: c6. Format: functional, cell-based, Rattus norvegicus. Put shortly: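 C6 rat glioma cells (F10 Ham's, 15% horse serum, 2.5% fetal calf serum) seeded and allowed 24 h to attach, then given serial 2-fold compound dilutions; 4 d at 37 °C, 5% CO2; growth read by sulforhodamine B staining. IC50; mean of two experiments, each in triplicate.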

For assay [17], the system named is MCF7. The assay can be described thus: Difference in days for treated (T) and control (C) MCF-7 cell tumors to reach 750 mg in mice at 50 mg/kg peroral dose, days 1-15 administration. Conditions: route oral. The format is functional. In a few lines: as §1
Assay [18] has as its system Mus musculus. As to the kind of experiment: Difference in days for treated (T) and control (C) PDGF-transfected fibroblast tumors to reach 750 mg in mice at 50 mg/kg peroral dose, days 1-15 administration. Format: functional. Conditions: route oral. Put shortly: as §1
Assay [19] has as its system HT-29. The assay can be described thus: Weight change of HT-29 tumor cells in mice at 44 mg/kg peroral dose, days 15-29 administration. Format: functional. Particulars: route oral. In a few lines:
as §2

Assay [20] relates to MCF7. As to the kind of experiment: Net reduction in tumor burden between first and last treatments of MCF-7 cell tumors in mice at 50 mg/kg peroral dose, days 1-15 administration. The format is functional. Conditions: route oral. In a few lines: as §5
Assay [21] addresses T1, Fibroblast growth factor receptor 1. The assay can be described thus: Inhibitory concentration evaluated against fibroblast growth factor receptor 1.
In assay [22] the test system is C6. As to the kind of experiment: Weight change of C6 glioma tumor cells in mice at 50 mg/kg peroral dose, days 1-15 administration. The format is functional, organism-based. Also on record: dose 50 mg/kg. Put shortly:
as §2

In assay [23] the test system is MCF7. As to the kind of experiment: Weight change of MCF-7 tumor cells in mice at 50 mg/kg peroral dose, days 1-15 administration. The format is functional, organism-based. Also on record: dose 50 mg/kg. In a few lines:
as §2

Assay [24] deals with Proto-oncogene tyrosine-protein kinase Src (Homo sapiens, UniProt P12931). As to the kind of experiment: Inhibition of c-Src tyrosine kinase. The format is functional. In a few lines: as §4
Chain of Proto-oncogene tyrosine-protein kinase Src (P12931 2-536 limits assumed): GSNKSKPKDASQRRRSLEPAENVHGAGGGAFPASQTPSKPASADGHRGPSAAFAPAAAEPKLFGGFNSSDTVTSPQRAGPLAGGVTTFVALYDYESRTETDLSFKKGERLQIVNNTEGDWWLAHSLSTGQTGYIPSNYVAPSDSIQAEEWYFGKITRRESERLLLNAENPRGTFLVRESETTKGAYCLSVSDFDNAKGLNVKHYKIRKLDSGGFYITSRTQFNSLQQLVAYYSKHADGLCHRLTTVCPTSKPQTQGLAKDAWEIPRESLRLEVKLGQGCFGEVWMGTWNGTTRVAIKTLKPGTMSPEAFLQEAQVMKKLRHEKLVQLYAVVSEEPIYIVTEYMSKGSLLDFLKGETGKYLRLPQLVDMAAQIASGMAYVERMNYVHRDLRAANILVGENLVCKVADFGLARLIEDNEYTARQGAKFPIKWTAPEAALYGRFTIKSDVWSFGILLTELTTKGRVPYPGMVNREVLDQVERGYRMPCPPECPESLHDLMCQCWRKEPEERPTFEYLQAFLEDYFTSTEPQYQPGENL

T1 sequence (P11362 whole entry): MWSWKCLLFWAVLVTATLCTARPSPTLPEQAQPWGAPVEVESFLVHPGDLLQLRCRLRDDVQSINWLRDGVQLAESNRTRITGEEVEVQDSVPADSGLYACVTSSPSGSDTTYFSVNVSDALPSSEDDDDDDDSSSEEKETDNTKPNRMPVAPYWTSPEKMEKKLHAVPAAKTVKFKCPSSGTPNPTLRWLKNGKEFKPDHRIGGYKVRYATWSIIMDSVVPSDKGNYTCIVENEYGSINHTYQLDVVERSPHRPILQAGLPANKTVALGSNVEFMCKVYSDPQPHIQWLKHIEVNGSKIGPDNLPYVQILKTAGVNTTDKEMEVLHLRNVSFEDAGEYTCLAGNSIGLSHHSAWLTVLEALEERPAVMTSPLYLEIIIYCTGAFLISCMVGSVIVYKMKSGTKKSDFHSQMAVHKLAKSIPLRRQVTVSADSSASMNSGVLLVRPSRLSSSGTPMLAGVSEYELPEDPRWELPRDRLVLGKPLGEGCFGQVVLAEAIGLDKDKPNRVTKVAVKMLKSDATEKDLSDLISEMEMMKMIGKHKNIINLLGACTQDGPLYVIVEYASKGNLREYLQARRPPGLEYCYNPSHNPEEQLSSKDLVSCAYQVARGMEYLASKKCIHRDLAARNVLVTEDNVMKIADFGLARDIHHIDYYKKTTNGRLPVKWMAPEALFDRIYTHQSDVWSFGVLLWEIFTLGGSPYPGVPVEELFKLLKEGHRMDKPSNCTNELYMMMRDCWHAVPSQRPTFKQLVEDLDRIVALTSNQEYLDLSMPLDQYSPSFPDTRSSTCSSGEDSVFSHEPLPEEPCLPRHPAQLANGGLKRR

For `CCN(CC)CCOc1cccc(Nc2ncc3cc(-c4c(Cl)cccc4Cl)c(=O)n(C)c3n2)c1`, the T-C in the assay on HT-29 [1] was -2.5 days; with SK-OV-3 [10], -0.4 days; in the assay with C6 [14], -2 days; in the assay with COLO 205 [15], 6.8 days; with MCF7 [17] it was 0.8 days; in the assay on Mus musculus [18], -0.4 days. Moreover, the 50% inhibitory concentration (IC50) in the assay with C6 [2] is 2.79 µM and 0.4 µM; in the assay with NIH3T3 [3], 0.017 µM; with C6 [4], 0.44 µM and 0.12 µM; in assay [7], 0.0017 µM; in the assay with NIH3T3 [8], 0.147 µM and 0.41 µM; in the assay on NIH3T3 [9] it was 0.017 µM. For the same compound, the half-inhibitory concentration (IC50) was 0.03 µM in assay [12]; 0.84 µM and 0.35 µM with C6 [16]; 0.032 µM in [21]; 0.009 µM in assay [24]. Also, the Weight change result is reported as “Weight gain” with COLO 205 [5]; -2 g with SK-OV-3 [6]; -1.6 g with Mus musculus [11]; -2 g in the assay on HT-29 [19]; “Weight gain” in the assay with C6 [22]; “Weight gain” with MCF7 [23]. For the same compound, the Net cell kill in the assay on COLO 205 [13] is -0.4 log10; in the assay on MCF7 [20], -0.6 log10.

The record behind these values is ChEMBL document CHEMBL1131066, “2-Substituted aminopyrido[2,3-d]pyrimidin-7(8H)-ones. structure-activity relationships against selected tyrosine kinases and in vitro and in vivo anticancer activity” (J Med Chem, 1998).
